Each structure is given as a SMILES string.

As usually defined, the CC50 is the concentration giving 50% cytotoxicity. Higher therefore signals better tolerance by the cells.

Data set [1] in a line: Cytotoxicity against MDCK cells after 24 hrs by MTT assay. Format: cell-based, Canis lupus familiaris. The note with it: dog. Put shortly: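 MDCK cells grown 24 h at 36 °C, 5% CO2 to confluence. Threefold dilutions in MEM added for 24 h. Cells washed twice with saline, then MTT in MEM for 1 h at 36 °C. Formazan dissolved in DMSO, OD read at 540 nm. CC50 (50% cell death) from four-parameter logistic fit.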
(Tetrazolium assays rely on reduction of a dye to a coloured formazan, in cell work by metabolically active cells.)

The nature of data set [2]: Selectivity index, ratio of CC50 for MDCK cells to IC50 for Influenza A virus (A/Puerto Rico/8/34(H1N1)) […] infected in MDCK cells. The note with it: dog, read-out: Ratio CC50/IC50. Format: toxicity, cell-based. In short, it runs like this: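 SI computed as CC50/IC50. CC50 from the MTT assay on MDCK cells (24 h). IC50 is the concentration halving A/PR/8/34 (H1N1) titer in MDCK cells, measured by hemagglutination.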

`COc1ccc(N2CCN=C2c2ccc(C3=NCCN3)cc2)cc1` came in with a CC50 at 24 h in data set [1] of 224 µM. The selectivity ratio in data set [2] stood at 5.
Consider `c1ccc(N2CCN=C2c2ccc(C3=NCCN3)cc2)cc1`, for which, in data set [1], the cytotoxic concentration (CC50) at 24 h was above 1030 µM. The selectivity ratio in data set [2] is above 34.
Consider `c1ccc(N2CCN=C2c2ccc(C3=NCCN3c3ccccn3)cc2)nc1`, for which the CC50 at 24 h in data set [1] was 127 µM. Further, the selectivity ratio in data set [2] amounted to 4.
With `FC(F)(F)c1ccc(N2CCN=C2c2ccc(C3=NCCN3c3ccc(C(F)(F)F)cn3)cc2)nc1`, the midpoint of cytotoxicity in data set [1], the CC50 at 24 h, lay at 455 µM. Besides, in data set [2], the selectivity ratio was 4.
`c1ccc(N2CCN=C2c2ccc(C3=NCCN3c3ccccc3)cc2)cc1` returned a CC50 at 24 h in data set [1] above 817 µM. Further, in data set [2], the selectivity ratio is above 11.
In turn, `Fc1ccc(N2CCN=C2c2ccc(C3=NCCN3c3ccc(F)cc3)cc2)cc1` gave a CC50 at 24 h in data set [1] of 144 µM. Also, the selectivity ratio in data set [2] was 12.
Compound `CC(N)C12CC3CC(CC(C3)C1)C2` (stereo not drawn) [RIMANTADINE] yielded a 50% cytotoxic concentration (CC50) at 24 h in data set [1] of 62 µM. Also, the selectivity ratio in data set [2] was determined as 6.
The matching figures for `c1cncc(N2CCN=C2c2ccc(C3=NCCN3c3cccnc3)cc2)c1`: above 813 µM and above 12.
For `c1cnc(N2CCN=C2c2ccc(C3=NCCN3c3cnccn3)cc2)cn1`, the CC50 at 24 h in data set [1] is above 809 µM.
Consider `COc1ccc(N2CCN=C2c2ccc(C3=NCCN3c3ccc(OC)cc3)cc2)cc1`, for which half-maximal cytotoxicity in data set [1] (CC50 at 24 h) was put at 361 µM. Further, the selectivity ratio in data set [2] came to 23.
In the case of `Fc1ccc(N2CCN=C2c2ccc(C3=NCCN3)cc2)cc1`, the CC50 at 24 h in data set [1] was above 971 µM. Further, the selectivity ratio in data set [2] was above 15.
For `Clc1ccc(N2CCN=C2c2ccc(C3=NCCN3c3ccc(Cl)cc3)cc2)cc1`, in that order: 9 µM and 2.

These data come from ChEMBL document CHEMBL4325883, “Non-chelating p-phenylidene-linked bis-imidazoline analogs of known influenza virus endonuclease inhibitors: Synthesis and anti-influenza activity” (Eur J Med Chem, 2019).
